Measurements from ChEMBL document CHEMBL1152193, “Structure-activity relationships of natural and non-natural amino acid-based amide and 2-oxoamide inhibitors of human phospholipase A(2) enzymes” (Bioorg Med Chem, 2008).

Columns and labels:
[1] = target: T1, Cytosolic phospholipase A2 (Homo sapiens) (UniProt P47712); assay: Inhibition of human group 4A cytosolic Ca2+-dependent phospholipase A2 at 0.091 mole fraction by modified Dole assay
T1 sequence (whole entry): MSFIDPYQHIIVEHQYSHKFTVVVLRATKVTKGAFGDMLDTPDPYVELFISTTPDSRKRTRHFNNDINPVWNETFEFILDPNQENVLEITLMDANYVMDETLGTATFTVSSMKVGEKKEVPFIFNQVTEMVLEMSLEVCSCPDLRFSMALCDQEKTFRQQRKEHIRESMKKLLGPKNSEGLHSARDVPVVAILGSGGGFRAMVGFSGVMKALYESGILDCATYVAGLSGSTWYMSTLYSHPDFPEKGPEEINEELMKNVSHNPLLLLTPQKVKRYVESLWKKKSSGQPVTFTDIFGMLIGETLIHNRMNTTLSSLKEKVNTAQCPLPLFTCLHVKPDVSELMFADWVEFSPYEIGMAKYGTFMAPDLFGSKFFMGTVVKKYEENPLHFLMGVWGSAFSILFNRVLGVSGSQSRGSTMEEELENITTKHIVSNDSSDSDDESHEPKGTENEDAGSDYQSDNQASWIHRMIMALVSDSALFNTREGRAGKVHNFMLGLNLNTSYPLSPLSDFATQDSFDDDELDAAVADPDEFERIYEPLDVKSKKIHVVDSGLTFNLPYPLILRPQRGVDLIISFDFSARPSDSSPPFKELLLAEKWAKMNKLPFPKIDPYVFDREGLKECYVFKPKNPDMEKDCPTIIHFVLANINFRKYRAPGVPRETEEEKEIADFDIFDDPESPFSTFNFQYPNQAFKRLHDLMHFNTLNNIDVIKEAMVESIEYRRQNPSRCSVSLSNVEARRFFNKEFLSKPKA
Summary of the method: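 Buffer: 100 mM HEPES pH 7.5, 90 μM CaCl2, 2 mM DTT, 0.1 mg/ml BSA. Inhibitor present at 0.091 mole fraction of the total substrate interface; percent inhibition determined.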

[2] = target: T2, 85/88 kDa calcium-independent phospholipase A2 (Homo sapiens) (UniProt O60733); assay: Inhibition of human group 6A cytosolic Ca(2+)-independent phospholipase A2 at 0.091 mole fraction by modified Dole assay
T2 sequence (whole entry): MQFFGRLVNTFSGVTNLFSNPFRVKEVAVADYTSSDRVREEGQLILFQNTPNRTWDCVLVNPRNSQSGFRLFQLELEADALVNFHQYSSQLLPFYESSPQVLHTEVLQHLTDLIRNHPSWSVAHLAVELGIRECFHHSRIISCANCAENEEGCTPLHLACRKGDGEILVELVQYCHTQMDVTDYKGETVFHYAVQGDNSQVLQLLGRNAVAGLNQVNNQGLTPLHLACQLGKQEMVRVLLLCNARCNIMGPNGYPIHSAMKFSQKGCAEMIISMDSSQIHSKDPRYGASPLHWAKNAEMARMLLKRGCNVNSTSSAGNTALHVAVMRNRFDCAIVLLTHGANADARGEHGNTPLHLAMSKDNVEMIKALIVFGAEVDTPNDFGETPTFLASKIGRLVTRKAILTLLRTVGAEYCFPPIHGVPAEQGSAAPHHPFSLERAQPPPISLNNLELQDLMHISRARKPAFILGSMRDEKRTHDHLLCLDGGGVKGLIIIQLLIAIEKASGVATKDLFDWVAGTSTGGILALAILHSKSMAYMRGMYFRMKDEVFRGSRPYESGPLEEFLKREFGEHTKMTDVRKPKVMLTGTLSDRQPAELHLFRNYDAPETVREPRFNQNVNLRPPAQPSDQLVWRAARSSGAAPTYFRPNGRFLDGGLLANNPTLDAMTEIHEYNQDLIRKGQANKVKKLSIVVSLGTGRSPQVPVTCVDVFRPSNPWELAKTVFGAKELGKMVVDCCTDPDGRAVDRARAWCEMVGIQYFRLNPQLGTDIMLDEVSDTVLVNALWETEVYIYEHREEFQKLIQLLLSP

[3] = target: T3, Phospholipase A2 group V (Homo sapiens) (UniProt P39877); assay: Inhibition of human group 5 Ca2+-dependent secretory phospholipase A2 at 0.091 mole fraction by modified Dole assay
T3 sequence (whole entry): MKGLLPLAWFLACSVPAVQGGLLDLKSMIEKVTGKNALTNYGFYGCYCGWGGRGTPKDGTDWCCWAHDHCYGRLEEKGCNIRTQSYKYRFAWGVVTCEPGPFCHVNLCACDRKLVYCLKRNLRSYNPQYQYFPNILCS

Row | inhibition [1] | inhibition [2] | inhibition [3] | Compound
1 | < 25% | < 25% | < 25% | COC(=O)CNC(=O)CCCCCCc1ccccc1
2 | 85% | 72% | 87% | CCCCCCCCCCCCCCC(=O)C(=O)N[C@@H](C)CCC(=O)OC(C)(C)C
3 | 36% | 57% | 66% | CC(C)(C)OC(=O)CCNC(=O)CCCCCCc1ccccc1
4 | 80% | 53% | 82% | CCCCCCCCCCCCCCC(=O)C(=O)NCC(=O)OC(C)(C)C
5 | 35% | < 25% | 38% | CCCCCCCCCCCCCCC(=O)C(=O)NCCCC(=O)OCc1ccccc1
6 | 53% | 63% | 38% | C=CCOC(=O)CCCNC(=O)C(=O)CCCCCCCCCCCCCC
7 | < 25% | < 25% | 42% | CCCCCCCCCCCCCCC(=O)C(=O)NCCCCC(=O)OC
8 | 54% | 31% | 30% | COC(=O)CNC(=O)C(=O)CCCCCCc1ccccc1
9 | 87% | 78% | 86% | CCCCCCCCCCCCCCC(=O)C(=O)N[C@@H](CCCC)CCC(=O)OC
10 | 74% | 62% | 72% | CCCCCCCCCCCCCCC(=O)C(=O)NCCCCC(=O)OC(C)(C)C
11 | 87% | < 25% | 78% | CCCCCCCCCCCCCCC(=O)C(=O)Nc1ccc(C(=O)OCC)cc1
12 | 31% | 35% | 47% | CCCCCCCCCCCCCCC(=O)C(=O)NCCCCC(=O)OCC
13 | 62% | 66% | < 25% | CCCCCCCCCCCCCCC(=O)C(=O)N[C@@H](CCCC)CCCCC(=O)OCC
14 | < 25% | < 25% | < 25% | CCCC[C@@H](CCC(=O)O)NC(=O)CCCCCCc1ccccc1
15 | < 25% | < 25% | 95% | CCCC[C@H](CCC(=O)O)NC(=O)CCCCCCc1ccccc1
16 | 79% | 54% | 72% | CCCCCCCCCCCCCCC(=O)C(=O)NCCC(=O)OC(C)(C)C
17 | 32% | < 25% | < 25% | CCCCCCCCCCCCCCC(=O)C(=O)NCCCC(=O)CCCC
18 | 64% | 74% | 52% | CCCCCCCCCCCCCCC(=O)C(=O)N[C@H](/C=C/C=C/C(=O)OCC)CCCC
19 | 85% | < 25% | < 25% | CCCCCCCCCCCCCCC(=O)C(=O)N[C@H](/C=C/C=C/C(=O)O)CCCC
20 | 44% | 51% | 59% | CCCCCCCCCCCCCCC(=O)C(=O)NCCC(=O)OCC
21 | 83% | 65% | 65% | CCCCCCCCCCCCCCC(=O)C(=O)N[C@H](CCC(=O)OC)CC(C)C
22 | 62% | 51% | 64% | CCCCCCCCCCCCCCC(=O)C(=O)NCCCCOCC
23 | 82% | 81% | 69% | CC(C)(C)OC(=O)CCNC(=O)C(=O)CCCCCCc1ccccc1
24 | 62% | 45% | 52% | CCCCCCCCCCCCCCC(=O)C(=O)NCC(=O)OC
25 | 74% | 62% | 62% | CCCCCCCCCCCCCCC(=O)C(=O)NCC(=O)OCC
26 | < 25% | < 25% | 48% | CCCCCCCCCCCCCCC(=O)C(=O)NCCC(=O)OC
